Bioassay records deposited in PubChem BioAssay by several laboratories.
Only some compounds are listed: those with a hit (about 2.5% of all), similar ones and a draw of the others.
MC4R antag cAMP: antagonists of human melanocortin 4 receptor (MC4R) | P32245 | MC4R-expressing cells, MTII-stimulated cAMP, LANCE TR-FRET | inhibition, % at 6.5 µM | hit rate 0.48% among 360,000 | AID 540295;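 active = inhibition above its plate's cutoff, the mean of tested wells on that plate plus 3 SD, cut at about 29% in these data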;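 note: 0% = Melanotan II alone and 100% = Melanotan II plus saturating MCL0020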
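Assay system: U2OS cells stably expressing human melanocortin 4 receptor (MC4R) / Dosing: 6.5 µM / Timing: compound 30 min, challenge 1 h, detection 1 h / Measured by: Eu-cAMP/anti-cAMP TR-FRET, emission 671 nm / Replicates: singlicate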
NLRP3 yeast inh: blocks the NALP3 inflammasome reconstituted in yeast | Yeast reconstituted NLRP3/ASC/caspase-1, beta-gal luminescence, 24 h | inhibition, % at 10 µM | hit rate 0.39% among 330,000;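 active = inhibition of 50% or more; inactive = inhibition below 50%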;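 note: plate controls were induced DMSO wells for no effect and uninduced yeast grown without galactose for full effect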
MC4R ag barr: agonists of human melanocortin 4 receptor (MC4R) beta-arrestin; P32245; U2OS MC4R beta-arrestin complementation, luminescence; percent of melanotan II response, DMSO zero; activation, % at 8.9 µM; hit rate 0.98% among 360,000;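 active = activation above a per-plate cutoff, the mean activation of sample wells on that plate plus 3 SD, cut at about 8% in these data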
Tb MetRS inh: Trypanosoma brucei MetRS inhibition; inhibition, % at 11.9 µM; hit rate 0.4% among 360,000; purified T. brucei MetRS, ATP depletion, Kinase-Glo luminescence;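 active = inhibition above a per-plate cutoff of the control wells' mean inhibition plus 3 SD, cut at about 5.5% in these data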;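 note: 0% = DMSO wells median and 100% = median of wells with control inhibitor compound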
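technique = Kinase-Glo luminescence, ATP depletion format | system = purified MetRS (methionyl-tRNA synthetase) enzyme from Trypanosoma brucei | timing = 15 min preincubation, 2 h reaction, all 25 °C | evaluation = percent inhibition versus plate control medians | dosing = single dose, 11.9 µM final nominal, 0.9% final DMSO | also added = substrates ATP, L-methionine and bulk Escherichia coli tRNA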
NALP1 yeast inh: NALP1 inhibition; hit rate 0.61% among 280,000; S. cerevisiae NALP1/ASC/caspase-1 growth, X-gal OD620, 72 h; inhibition, % at 10 µM; AID 2071; in the data active = inhibition mostly above about 24%, no sharp cut-off; inactive = mostly below about 32%
Bfl-1 A1 inh: inhibitors of the anti-apoptotic protein A1, read as caspase activation. MEF A1-2A-BIM cells, Caspase-Glo 3/7 luminescence, 3 h; percent of clofoctol response, vehicle zero. hit rate 0.066% among 330,000. caspase activation, % (test concentration not listed);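 active = over half of replicate activation scores above 10%, or exactly half above 10 with the replicate mean above 10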
MC4R barr conf: human MC4R beta-arrestin agonism confirmation; hit rate 31% among 2,400; U2OS MC4R beta-arrestin recruitment, luminescence; scaled DMSO 0%, Melanotan II 100%; shares compounds with MC4R ag barr; activation, % at 8.9 µM; AID 602192;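 active = mean activation across replicates above the hit cutoff set in the earlier primary screen, cut at about 8% in these data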
MOR-DOR barr ag: counter-screen for MC4R agonists: agonists of mu-delta opioid heterodimer. shares compounds with MC4R ag barr. activation, % at 9.2 µM. U2OS PathHunter beta-arrestin, beta-gal luminescence; percent of deltorphin B response, DMSO zero. hit rate 5.8% among 2,400;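 active = mean activation across replicates exceeds the hit threshold derived in the earlier primary screen, cut at about 18% in these data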;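 note: 100% = deltorphin B at 0.9 µM final and 0% = DMSO alone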
Target sequence (P35372 whole entry, looked up): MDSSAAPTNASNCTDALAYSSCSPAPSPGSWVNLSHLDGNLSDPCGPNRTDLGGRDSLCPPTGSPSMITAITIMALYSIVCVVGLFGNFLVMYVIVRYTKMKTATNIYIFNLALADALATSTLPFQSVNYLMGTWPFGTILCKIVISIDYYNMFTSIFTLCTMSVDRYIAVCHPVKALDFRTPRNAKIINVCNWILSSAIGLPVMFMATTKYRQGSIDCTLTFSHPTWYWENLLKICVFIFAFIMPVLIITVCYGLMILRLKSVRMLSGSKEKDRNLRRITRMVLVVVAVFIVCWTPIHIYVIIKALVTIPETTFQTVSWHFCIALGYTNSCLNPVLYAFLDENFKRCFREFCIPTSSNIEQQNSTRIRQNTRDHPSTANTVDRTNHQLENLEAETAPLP
Target sequence (P41143 whole entry, looked up): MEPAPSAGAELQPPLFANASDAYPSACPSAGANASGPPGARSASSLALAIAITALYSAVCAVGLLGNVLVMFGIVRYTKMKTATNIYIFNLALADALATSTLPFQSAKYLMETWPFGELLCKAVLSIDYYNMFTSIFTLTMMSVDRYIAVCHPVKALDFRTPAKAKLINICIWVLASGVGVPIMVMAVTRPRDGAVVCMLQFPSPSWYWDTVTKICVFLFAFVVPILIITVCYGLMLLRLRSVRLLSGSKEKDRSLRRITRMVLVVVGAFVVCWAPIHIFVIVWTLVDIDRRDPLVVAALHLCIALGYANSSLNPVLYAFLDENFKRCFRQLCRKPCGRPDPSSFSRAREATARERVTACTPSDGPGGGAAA
An asterisk follows results filed as active; u = inconclusive; x = no result given.

SMILES | MC4R antag cAMP | NLRP3 yeast inh | MC4R ag barr | Tb MetRS inh | NALP1 yeast inh | Bfl-1 A1 inh | MC4R barr conf | MOR-DOR barr ag
CCN(CC(=O)Nc1c(F)cccc1F)C(=O)c1ccc2c(c1)NC(=O)C(C)S2 (stereo not drawn) | -1 | 23 | 1 | 0 | x | 1 | x | x
COc1ccc([C@H]2C[C@@H](O)[C@H](n3cc(-c4ccc(F)cc4)nn3)CN2CC2CCCCC2)cc1 | 18 | x | 14* | 0 | x | x | 1 | 4
O=C(OCC(=O)c1c[nH]c2ccccc12)c1cc2ccccc2cc1O | -1 | -3 | 12* | 1 | 17 | 1 | 3 | 3
CN(C)CCCN(C(=O)/C=C/c1cccs1)c1nc2ccc(F)cc2s1 | -7 | 32 | 10* | -1 | 36 | 0 | 16* | 8
O=C(CSc1nc2c(sc3ccccc32)c(=O)n1Cc1ccco1)NCC1CCCO1 (stereo not drawn) | 10 | 10 | 22* | 0 | 11 | -1 | 0 | 1
Cc1ccc(C)c(SCC(=O)OC/C(O)=C(\C#N)c2nc3ccccc3[nH]2)c1 | -10 | x | 17* | -1 | -13 | x | -1 | 12
NC(=S)NC1CCS(=O)(=O)C1 (stereo not drawn) | 12 | 11 | 1 | 1 | 3 | 1 | x | x
COc1c(F)c(F)c(C(=O)Nc2ccc(N3CCN(Cc4ccccc4)CC3)cc2)c(F)c1F | 13 | 18 | 11* | 0 | 7 | 0 | 2 | 4
O=S1(=O)CCOC[C@H](CC2CCCCC2)N1Cc1ccccc1Br | 10 | 20 | 2 | 0 | 12 | 0 | x | x
Cc1ccccc1NS(=O)(=O)c1nnc(NC(=O)CC(C)C)s1 | 11 | -9 | 0 | -1 | -6 | 0 | x | x
Cc1cc(N2CCN(C)CC2)nc2ccc(NC(=S)N3CCCCC3)cc12 | 7 | x | -1 | -1 | -1 | x | x | x
O=[N+]([O-])c1ccc(NN=Cc2cccc3ccccc23)cc1 | 0 | x | 2 | 0 | x | x | x | x
COCCn1c(N)c(N(Cc2ccccc2)C(=O)c2ccc(N3CCCC3=O)cc2)c(=O)[nH]c1=O | 5 | x | -1 | 0 | x | x | x | x
CCc1ccc(NC(=O)c2ccc3c(c2)C(=O)N(CCOC)C3Nc2ccc(CC)cc2)cc1 (stereo not drawn) | 1 | 5 | 12* | 0 | 35 | 2 | 3 | 9
COc1ccc(CNCCc2ccc(Cl)cc2)cc1OCc1ccccc1 | -3 | 44 | 16* | 0 | 25 | u | 24* | 11
Cc1ccc(C(=O)Nc2oc(-c3ccccc3)cc2C#N)cc1 | 5 | 17 | 12* | 0 | 33 | 0 | 4 | 4
Cc1ccc(-c2csc3nc4c5ccccc5c(NCCCN5CCOCC5)nn4c(=O)c23)cc1 | x | 9 | x | x | 14 | 1 | x | x
CCN(CC)CCN(C(=O)c1ccc2c(c1)OCCO2)c1nc2cc3c(cc2s1)OCO3 | 5 | 9 | -1 | 0 | 4 | -1 | x | x
Cc1cc(C)c2sc(N(CCCN(C)C)C(=O)c3ccc(Br)s3)nc2c1 | 2 | 32 | 16* | 0 | 4 | 1 | 21* | 14
O=C(CCN1C(=O)/C(=C/c2ccccc2F)SC1=S)N[C@@H](CO)Cc1ccccc1 | 7 | 6 | 11* | -1 | 27 | 1 | -3 | 5
COc1ccc(NC(=O)CC(c2ccc(F)cc2)c2ccc(OC(C)C)cc2)cc1 (stereo not drawn) | 9 | 10 | 15* | -1 | 17 | 0 | 7 | 3
COc1ccc(OCc2n(CC(=O)OC3CC(C)CCC3C(C)C)c3ccccc3[n+]2C)cc1 (stereo not drawn) | -6 | 6 | 38* | -1 | x | 1 | 11* | 9
COc1ccccc1NC(=S)NC(=O)c1ccc(-c2ccc(Cl)cc2)o1 | 13 | 8 | 20* | 0 | 1 | -1 | 0 | 2
